Data as given in publication PMC6679735 (Biochimica et biophysica acta. Molecular and cell biology …, 2019).
Read-outs that look alike come from different tables or passages of the source.

Tests used:
[1] = tested on: Npc1^I1061T/I1061T mice; experiment: Lipidomic profiling of liver and brain after six-week treatment; type: in vivo, mouse; conditions: six weeks weekly treatment, versus vehicle
[2] = tested on: histone H3; experiment: Acute histone H3 acetylation in liver by western blot, 1 h after single dose; type: in vivo, C57BL/6J mice; conditions: one hour post single injection, versus vehicle
[3] = Maximum drug concentration of HPβCD after a peripheral dose; type: in vivo; conditions: peripheral dose of 4000 mg/kg HPβCD with PEG400/DMSO; extrapolated
[4] = tested on: NPC1 patients; conditions: Phase 1/2a trial; cited from earlier work
[5] = tested on: NPC1 cat model; conditions: 4000 mg/kg HPβCD; cited from earlier work
[6] = direct CNS administration; cited from earlier work
[7] = tested on: human NPC1^I1061T fibroblasts; experiment: Filipin LSO compartment ratio dose response in fibroblasts; type: cell-based; conditions: 72 h, 40 nM to 10 μM
In short: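 Human fibroblasts in MEM with 5% FBS, seeded in 384-well plates at 450 cells/well and incubated overnight. Test compound added at 40 nM–10 μM final; DMSO control on each plate. After 72 h, cells were PBS-washed, fixed in 1.5% PFA, and stained with 50 μg/ml filipin plus Draq5. Automated imaging at four sites/well gave the LSO compartment ratio, normalised to DMSO. Four wells per condition, three experiments.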

[8] = tested on: Npc1^nmf164 mice; conditions: 150mg/kg vorinostat in PEG/DMSO vehicle; cited from earlier work
[9] = tested on: NPC1^I1061T protein; type: in vivo, mouse; conditions: six weeks treatment, versus vehicle
[10] = type: in vivo, C57BL/6J mice
In short: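 Five-week-old male C57BL/6J mice received a single i.p. injection (10 μL/g). Plasma, liver and brain were harvested at 0.25, 1, 2, 4 and 7 h, n=4 per time point. Analyte was measured by LC-MS/MS on a C18 column with a d5-labelled internal standard and eight duplicate calibrators. Non-compartmental parameters used mean concentrations of 3–4 mice per time point; AUC by the linear trapezoidal method.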

[11] = tested on: murine embryonic fibroblasts and human fibroblasts expressing the NPC1^I1061T protein; conditions: cited from earlier work
[12] = tested on: bone marrow-derived macrophages from Npc1^I1061T/I1061T mice; experiment: Filipin LSO assay in bone marrow-derived macrophages; type: cell-based, mouse
[13] = tested on: Npc1^I1061T/I1061T mice; type: in vivo, mouse; conditions: liver; six weeks treatment, versus vehicle
In short: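 Mice were dosed i.p. at 10 μL/g from four weeks of age, weekly for six weeks (one arm three times weekly). HPβCD was 2000 mg/kg (4000 mg/kg in the 3x/wk arm). Saline perfusion 1 h after the last dose. PFA-fixed liver was cut at 35 μm on a vibratome and stained with 0.005% filipin in PBS, with a DMSO-only control. Two blinded reviewers scored hepatocyte staining 0–5.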

[14] = tested on: histone H3; experiment: Histone H3 acetylation in liver and brain after six-week treatment; type: in vivo, Npc1^I1061T/I1061T mice; conditions: end of six-week treatment, one hour after final dose
In short: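 Four-week-old mice were dosed weekly i.p. at 10 μL/g for six weeks and harvested 1 h after the final dose. Frozen cortex was homogenised in TNEN buffer (pH 8) with protease inhibitors and 1 mM PMSF, then spun at 10,000 × g for 10 min at 4°C. Equal protein was run on 4–12% Bis-Tris gels and blotted with anti-H3 (1:10,000) and anti-acetyl-H3 (1:1000). Hsp90 was the loading control; detection by chemiluminescence.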

[15] = male, C57BL/6J, mouse, brain, ip, 50 mg/kg
[16] = male, C57BL/6J, mouse, liver, ip, 50 mg/kg
[17] = male, C57BL/6J, mouse, plasma, ip, 50 mg/kg

For `CC(=O)Nc1ccc(C(=O)Nc2ccccc2N)cc1` [CI994], the “Lipid storage in liver (lipidomics, sphingolipid and sterol species)” value (shortened to “Lipid storage in liver”) [1] was “none of the treatment groups administered formulations containing vorinostat, CI994, or IVA alone showed evidence of lipid reduction”.

For `CC(O)COC[C@H]1O[C@@H]2O[C@H]3[C@H](O)[C@@H](O)[C@@H](O[C@H]4[C@H](O)[C@@H](O)[C@@H](O[C@H]5[C@H](O)[C@@H](O)[C@@H](O[C@H]6[C@H](O)[C@@H](O)[C@@H](O[C@H]7[C@H](O)[C@@H](O)[C@@H](O[C@H]8[C@H](O)[C@@H](O)[C@@H](O[C@H]1[C@H](O)[C@H]2O)O[C@@H]8COCC(C)O)O[C@@H]7COCC(C)O)O[C@@H]6COCC(C)O)O[C@@H]5COCC(C)O)O[C@@H]4COCC(C)O)O[C@@H]3COCC(C)O` (stereo partly drawn) [HPβCD, 2-hydroxypropyl-β-cyclodextrin], the “Liver histone H3 acetylation (acetylated H3 / total H3)” value [2] is listed as “did not increase H3 acetylation acutely”, the “Maximum drug concentration achieved” value [3] is listed as ~ 15 μM and the Neurodegenerative disease progression [4] is listed as “effective in slowing neurodegenerative disease progression”. The “Toxicity of peripheral dose” value [5] was “toxic in the NPC1 cat model” and the “Drug concentration achieved in CSF” value [6] was 1000 µM.

In the case of `O=C(O)CCCCCCC(=O)Nc1ccccc1` [IVA, 8-oxo-8-(phenylamino)octanoic acid], the “Liver histone H3 acetylation (acetylated H3 / total H3)” value [2] is reported as “No increase in acetylation”, the “Lipid storage in liver” value [1] is reported as “none of the treatment groups administered formulations containing vorinostat, CI994, or IVA alone showed evidence of lipid reduction” and the “Effect on lysosomal cholesterol storage (filipin LSO compartment ratio)” value [7] is reported as “had no effect on cholesterol storage”.

For `O=C(CCCCCCC(=O)Nc1ccccc1)NO` [vorinostat, suberoylanilide hydroxamic acid], the “Liver histone H3 acetylation (acetylated H3 / total H3)” value [2] is given as “Increased histone 3 acetylation”, the “Efficacy on disease progression, life span, or weight loss” value [8] is given as “did not show efficacy” and the “Liver pathology and function” value [8] is given as “limited improvement in liver pathology and function”. For the same compound, the “NPC1 mutant protein expression and lipid accumulation” value [8] was “remained unchanged”, the “NPC1^I1061T protein expression in liver” value [9] was “reduction of NPC1 protein” and the “Lipid storage in liver” value [1] was “modest reduction in only a single lipid species (MCer 24:0)”. The “Effect on lysosomal cholesterol storage (filipin LSO compartment ratio)” value [7] was “reduces lysosomal cholesterol”, the “Vorinostat Cmax, brain” value ([10]; brain, single i.p. dose) was 1163 ng/mL and the “Vorinostat Cmax, liver” value ([10]; liver, single i.p. dose) was 209 ng/mL. The AUC(0-t) [10, 15] was 1240 ng·h/mL, the Tmax [10, 15] was 15 min and the AUC(0-t) [10, 16] was 513 ng·h/mL. For the same compound, the Tmax [10, 16] was 15 min, the AUC(0-inf) [10, 17] was 7600 ng·h/mL and the AUC(0-t) [10, 17] was 7540 ng·h/mL. For the same compound, the Cmax [10, 17] was 10500 ng/mL, the Tmax [10, 17] was 15 min and the half-life [10, 17] was 40.8 min. For the same compound, the Cholesterol storage [11] was “effective in reducing cholesterol storage”, the “Reduction of cholesterol accumulation in differentiated macrophages” value ([12]; 4 nM to 10 μM, 48h or 72h) was “not effective at reducing the cholesterol accumulation” and the “Cholesterol accumulation in LSOs (filipin intensity) at 330 nM” value ([12]; 330 nM, normalized to DMSO treated cells) was “slight decrease in cholesterol accumulation”. The “Concentration toxic to BMMs” value ([12]; 48h or 72h treatment) was “above 1 μM”, the “Hepatocyte filipin staining (cholesterol storage)” value [13] was “did not alter cholesterol levels” and the “Ratio of acetylated histone H3 to total histone H3 in brain” value ([14]; brain) was “showed an increase in the ratio”. For the same compound, the “Ratio of acetylated histone H3 to total histone H3 in liver” value ([14]; liver) was “significant increase in the ratio of acetylated histone H3 relative to total histone H3”.
